Screens from PubChem.
Hits are enriched below; roughly 2.5% of the tested compounds scored in any of these assays.
B2AR ag = activates human beta-2 adrenergic receptor causing internalization; P07550; Am2.2-beta2AR cells, FAP receptor internalization, flow cytometry; response, % (test concentration not listed); 340,000 tested, 0.43% active; AID 504454;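 active means response above a set limit, near 3 SD of response in nonfluorescent compounds, cut at about 42% in these data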
GRK2 aptamer HTS = blocks RNA aptamer binding to human GRK2; inhibition of aptamer binding, % at 10 µM; bead flow cytometry, FAM-aptamer displacement from GRK2; AID 488847; P25098; 330,000 tested, 0.59% active;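 active means inhibition of aptamer binding above 40%, roughly 3 SD of noise, on plates passing a quality check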;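 further: median bead fluorescence of bound FAM aptamer so fluorescent compounds give negative values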
ABHD5-PLIN5 inh = blocks binding of human ABHD5 to perilipin-5 | Q00G26+Q8WTS1 | Split G. princeps luciferase complementation, luminescence, 4 h | inhibition, % at 4 µM | 360,000 tested, 0.78% active;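 active means inhibition above the mean inhibition across every tested compound plus 3 SD, cut at about 22% in these data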;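 further: 0% = DMSO only wells and the 100% control is not disclosed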
Target sequence (Q00G26 whole entry, looked up): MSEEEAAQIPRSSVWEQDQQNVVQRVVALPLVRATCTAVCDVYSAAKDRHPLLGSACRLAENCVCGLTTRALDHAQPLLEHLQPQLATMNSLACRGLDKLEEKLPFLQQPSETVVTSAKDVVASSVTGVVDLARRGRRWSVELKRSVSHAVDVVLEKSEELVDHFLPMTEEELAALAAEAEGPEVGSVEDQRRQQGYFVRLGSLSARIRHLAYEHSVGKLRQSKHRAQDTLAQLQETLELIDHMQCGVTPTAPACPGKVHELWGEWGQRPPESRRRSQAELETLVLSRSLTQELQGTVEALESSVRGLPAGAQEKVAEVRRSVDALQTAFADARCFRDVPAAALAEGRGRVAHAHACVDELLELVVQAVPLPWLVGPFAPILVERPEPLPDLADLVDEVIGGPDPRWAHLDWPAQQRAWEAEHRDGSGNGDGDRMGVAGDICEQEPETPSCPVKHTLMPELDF
Target sequence (Q8WTS1 whole entry, looked up): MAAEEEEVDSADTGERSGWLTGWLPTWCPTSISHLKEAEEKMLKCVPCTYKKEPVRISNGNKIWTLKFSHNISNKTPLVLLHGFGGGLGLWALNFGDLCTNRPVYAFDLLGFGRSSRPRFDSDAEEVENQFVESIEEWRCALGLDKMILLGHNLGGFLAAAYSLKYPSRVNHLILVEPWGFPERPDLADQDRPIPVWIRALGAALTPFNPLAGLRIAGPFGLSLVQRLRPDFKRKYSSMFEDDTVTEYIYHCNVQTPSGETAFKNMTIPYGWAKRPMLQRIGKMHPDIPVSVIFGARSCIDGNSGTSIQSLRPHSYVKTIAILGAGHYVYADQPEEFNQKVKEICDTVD
NadD block = NadD (S. aureus) enzyme inhibition; purified NadD enzyme, colorimetric absorbance read-out; inhibition, % at 20 µM; 360,000 tested, 0.78% active; in the data active means inhibition above about 26%
SENP1 FRET inh = SENP1 (human) catalytic domain inhibition; Q9P0U3; recombinant SENP1 catalytic domain, CyPet-SUMO1-YPet FRET cleavage; inhibition, % at 10 µM; 360,000 tested, 0.21% active;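 active means inhibition at least 30% at 10 µM, raw YFP signal under a set limit, fluorescence ratio 0.5 to 1.5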;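 further: 0% = enzyme with DMSO and 100% = no enzyme wells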
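Test system: human SENP1 catalytic domain; medium: Tris pH 8 buffer plus EDTA, NaCl, BME, BSA, NP40, catalase; incubation: 50 min reaction at room temperature; technique: FRET, CFP and YFP emission; controls: no-enzyme low control and enzyme-plus-DMSO high control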
B2AR ag CP1 = activates human beta-2 adrenergic receptor; Am2.2-beta2AR cells, FAP surface receptor, flow cytometry; active compounds read low; percent response (surface receptor), % at 10 µM; 1,100 tested, 25% active; AID 540358; shares compounds with B2AR ag;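 active means surface receptor percent response at or below 58%, roughly 3 SD from nonfluorescent compounds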
B2AR FAP counter = fluorescence artifact in beta-2AR agonist FAP counterscreen; shares compounds with B2AR ag; Am2.2 cells, FAP fluorogen flow cytometry; active compounds read low; calls only at 10 µM; 1,100 tested, under 10 active; AID 588765;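 active means percent response below a set limit in fluorescence channel 1 and below 50% in channel 8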
The depositor's hits bear a star; i = inactive; . = no result given; + = active, no number; ! = not active in a repeat.

SMILES	B2AR ag	GRK2 aptamer HTS	ABHD5-PLIN5 inh	NadD block	SENP1 FRET inh	B2AR ag CP1	B2AR FAP counter
CC(C)CCNC(=O)C1CCN(c2nnc(-n3cccc3)s2)CC1	-11	3	-9	0	3	.	.
O=C1CN(S(=O)(=O)c2ccc(Cl)cc2)c2ccccc2N1	-3	0	-8	0	0	.	.
Cc1ccc(S(=O)(=O)Nc2ccc(O)c3cccnc23)cc1	9	1	-3	0	-1	104	i
Cn1c(CN2CCCCC2)nc2cc(NC(=O)c3ccc(Cl)cc3)ccc21	2	0	-3	-4	-6	.	.
CSc1nc(C=Nc2ccccc2Cl)c(O)n1Cc1cccc(Cl)c1	-3	3	1	-6	2	.	.
CN(C)CCCn1c(SCC(=O)N2c3ccccc3Sc3ccccc32)nc2ccccc2c1=O	49*	0	18	7	0	59	i
COc1ccc(OC(=O)C2CC(=O)N(c3ccc(C)cc3)C2)cc1 (stereo not drawn)	2	0	1	-2	-1	.	.
COc1ccccc1CC(=O)Nc1nc(-c2ccc(F)c(F)c2)cs1	0	0	-7	-8	0	.	.
COc1ccc(-c2cc(C)no2)cc1S(=O)(=O)N1CCOc2ccc(Cl)cc21	46*	0	-1	-13	2	121	i
N#Cc1c(N2CCCC2)nc(N)c2c(N)nc(N3CCCC3)cc12	46*	24	-25	11	-28	83	i
COc1ccc(-n2c(Cc3cc(=O)[nH]c(=O)[nH]3)nnc2SCC(=O)NC2CCCC2)cc1	52*	0	-11	-3	1	88	i
C[C@@H]1CC[C@H](Cc2ccc(-n3cccc3)cc2)N1C(=O)OC(C)(C)C	.	.	-5	5	0	97	i
Cc1ccc(S(=O)(=O)N(C)CC(=O)N2CCN(c3ccccn3)CC2)cc1	99*	2	-7	0	1	16*	i
O=C(c1ccc(OC2CCN(Cc3ccc(C(F)(F)F)cc3)CC2)cc1)N1CCCCC1	62*	2	-11	-2	-1	8.5*	i
COc1ccc(/C(O)=C2\C(=O)C(=O)N(c3cc(C)on3)C2c2ccccc2OC)cc1 (stereo not drawn)	50*	1	3	5	0	112	i
CCOC(=O)c1c(NC(=O)COc2ccccc2OCC)sc2c1CC(C)(C)NC2(C)C	62*	0	5	2	0	59	i
CN1CCN(CCc2nc3cc(NC(=O)COc4ccc(Cl)cc4)ccc3n2C)CC1	47*	0	0	-1	1	97	i
CC(C)CCNC(=O)c1cc(-c2ccco2)nc2ccccc12	-12	0	7	-4	4	.	.
O=C(CN1C(=O)NC2(CCCC2)C1=O)N1CCN(c2ccccc2Cl)CC1	11	0	5	-2	1	.	.
Cn1c(SCC(=O)NCC2CCCO2)ncc(C(=O)Nc2ccc(Cl)cc2)c1=O (stereo not drawn)	75*	5	-5	3	-6	79	i
COC(=O)c1cc2nc(-c3ccc(OC)c(OC)c3)cc(C(F)(F)F)n2n1	-2	3	7	-1	-18	.	.
COCC(C)NC(=O)CCS(=O)(=O)c1nc(-c2ccc(OC)cc2)cc(C(F)(F)F)n1 (stereo not drawn)	53*	2	14	-2	1	25*!	i
Cc1cc(OCc2cc(C(=O)N(C)CCCN3CCOCC3)no2)cc(C)c1Cl	6	2	9	-10	-1	.	.
COc1cccc(C(C(=O)NC2CCCC2)N(C(=O)CNC(=O)c2ccco2)c2cccnc2)c1 (stereo not drawn)	-2	2	2	-2	1	.	.
Cc1cccc(C)c1OCC(O)CNC(C)c1ccccc1 (stereo not drawn)	10	0	-10	-8	-2	.	.
COc1ccc(CN2CCN(CC=C(C)C)C(CCO)C2)cc1Cn1cncn1 (stereo not drawn)	19	1	0	-3	1	.	.
Cc1ccc(S(=O)(=O)Nc2ccc3c(c2)nc(CCN2CCCC2)n3C)cc1	1	0	19	13	-10	.	.
O=C(Nc1ccc2oc(-c3ccc4ccccc4c3)nc2c1)c1ccc2c(c1)OCCO2	43*	0	2	18	-17	20*	i
